Drawing on ChEMBL document CHEMBL3632582, “Aspertetranones A-D, Putative Meroterpenoids from the Marine Algal-Associated Fungus Aspergillus sp. ZL0-1b14” (J Nat Prod, 2015), this text covers Activity and inhibition for four compounds.

The test system of data set [1] is RAW264.7. Briefly: Cytotoxicity against mouse RAW264.7 cells assessed as cell viability at 10 to 100 uM after 24 hrs by MTS assay. Format: cell-based. The following applies: raw264.7, 24 h. An outline of the steps: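 RAW264.7 cells were seeded at 2 × 10^6 cells per well and grown to 80% confluency. They were then exposed to compound over a 10–100 μM gradient for 24 h, and viability was read colorimetrically by MTS.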
(In general: Tetrazolium assays rely on reduction of a dye to a coloured formazan, in cell work by metabolically active cells.)

In data set [2] the test system is RAW264.7. Briefly: Antiinflammatory activity in mouse RAW264.7 cells assessed as inhibition of LPS-induced TNFalpha production at 33.3 uM preincubated 2 hrs before LPS stimulation measured after 22 hrs by ELISA. Format: functional. A general note: ELISA stands for enzyme-linked immunosorbent assay.
The subject of data set [3] is RAW264.7. Briefly: Antiinflammatory activity in mouse RAW264.7 cells assessed as inhibition of LPS-induced IL-1beta production preincubated 2 hrs before LPS stimulation measured after 22 hrs by ELISA. Format: functional, cell-based. The essentials: (§1)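 RAW 264.7 macrophages were pretreated for 2 h with compound across 0–80 μM, with hydrocortisone (20 μM) as control. LPS was then added for a further 22 h. IL-6 or IL-1β in the culture medium was quantified by ELISA.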

The test system of data set [4] is RAW264.7. Description: Antiinflammatory activity in mouse RAW264.7 cells assessed as inhibition of LPS-induced IL-6 production preincubated 2 hrs before LPS stimulation measured after 22 hrs by ELISA. Type of data set: functional, cell-based. An outline of the steps: as §1
The test system of data set [5] is RAW264.7. Description: Antiinflammatory activity in mouse RAW264.7 cells assessed as inhibition of LPS-induced nitric oxide production at 33.3 uM preincubated 2 hrs before LPS stimulation measured after 22 hrs. Format: functional.
Data set [6] relates to RAW264.7. Briefly: Antiinflammatory activity in mouse RAW264.7 cells assessed as inhibition of LPS-induced IL-1beta production at 40 uM preincubated 2 hrs before LPS stimulation measured after 22 hrs by ELISA. Format: functional. An outline of the steps: as §1
Data set [7] has as its system RAW264.7. Briefly: Antiinflammatory activity in mouse RAW264.7 cells assessed as inhibition of LPS-induced IL-6 production at 40 uM preincubated 2 hrs before LPS stimulation measured after 22 hrs by ELISA. Type of data set: functional. An outline of the steps: as §1

SMILES strings stand for the structures. Calls of active or inactive are those of the source. The rule behind the calls is not given here.

For `Cc1oc(=O)c2c(c1C)O[C@@]1(C)[C@H](C2)[C@@H](C)[C@]2(O)CC(=O)C(C)(C)C(=O)[C@@]2(O)[C@H]1O`, in the data set on RAW264.7 [1], the Activity result is “Non-toxic”. Also, the inhibition at 33.3 µM with RAW264.7 [2] and with RAW264.7 [5] was less than 35% throughout. Further, the inhibition entry in the data set on RAW264.7 [3] and with RAW264.7 [4] was “inactive” throughout.

Turning to `Cc1oc(=O)c2c(c1C)O[C@@]1(C)[C@@H]([C@@H](C)[C@]3(O)CC(=O)C(C)(C)C(=O)[C@@]3(O)[C@H]1O)[C@H]2O`, the results for the inhibition at 40 µM with RAW264.7 [6] and in the data set with RAW264.7 [7] were 47% and 69%, respectively. The Activity entry with RAW264.7 [1] was “Non-toxic”. The inhibition at 33.3 µM in the data set on RAW264.7 [2] and in the data set with RAW264.7 [5] was less than 35% in each case. The inhibition entry in the data set on RAW264.7 [3] and with RAW264.7 [4] was “Dose-dependent effect” each time.

As to `Cc1oc(=O)c2c(c1C)O[C@@]1(C)[C@H](C2=O)[C@@H](C)[C@]2(O)CC(=O)C(C)(C)C(=O)[C@@]2(O)[C@H]1O`, the inhibition (usually the relative decrease from the control value, in per cent) at 40 µM worked out at 42% in the data set with RAW264.7 [6] and 43% in the data set on RAW264.7 [7]. Moreover, in the data set with RAW264.7 [1], the Activity entry is recorded as “Non-toxic”. Also, the inhibition at 33.3 µM in the data set with RAW264.7 [2] and in the data set on RAW264.7 [5] was less than 35% throughout. The inhibition result in the data set with RAW264.7 [3] and in the data set on RAW264.7 [4] was “Dose-dependent effect” each time.

In the case of `Cc1cc2c(c(=O)o1)C(=O)[C@@H]1[C@@H](C)[C@]3(O)CC(=O)C(C)(C)C(=O)[C@@]3(O)[C@@H](O)[C@@]1(C)O2`, in the data set with RAW264.7 [1], the Activity result is listed as “Non-toxic”. In addition, the inhibition at 33.3 µM in the data set with RAW264.7 [2] and in the data set with RAW264.7 [5] was less than 35% throughout. Also, the inhibition result with RAW264.7 [3] and with RAW264.7 [4] was “inactive” in each case.
